Results filed as inconclusive are left out.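 How the source made its calls, unless noted: active means RAM network inhibition above 8.4% in each of two replicates, 3 SD over the compound average; inconclusive means above 8.4% inhibition in only one replicate; inactive means 8.4% inhibition or less in each replicate.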
What was measured:
[1] = S. cerevisiae growth inhibition in permissive medium (OD615), pilot counter-assay for S. cerevisiae lifespan shortening project, permissive growth control (AID 705;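 active means growth inhibition above 25% in both replicates, a cutoff set 3 SD above the mean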); settings: OD615, 24 h, at 10 µM, stronger effect = higher value
Outline: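 assay system = Saccharomyces cerevisiae strain carrying genetically modified DeaD replicative-lifespan system | medium = SC raffinose/galactose permissive medium | dosing = 10 µM single dose, 0.25% DMSO | schedule = 24 h compound exposure at 30 °C after 4 h pre-growth | measured by = OD at 615 nm | read-out basis = growth inhibition from lowered OD615 after 24 h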

[2] = S. cerevisiae growth inhibition in restrictive medium, OD615, pilot screen, restrictive growth control, yeast lifespan reduction project (AID 706;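 active means growth inhibition above a set limit, 3 SD over mean compound inhibition, in both replicates, cut at about 43% in these data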;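 further: modified DeaD lifespan yeast strain shifted to restrictive glucose medium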); settings: OD615, 48 h, at 10 µM, stronger effect = higher value
Outline: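 Buffer or medium: CSMM-D glucose medium. Material: genetically modified Saccharomyces cerevisiae, DeaD replicative lifespan assay strain. Times: 48 h compound exposure at 30 °C. Measured by: optical density at 615 nm.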

[3] = doxorubicin toxicity protection in MRP-1 cells – H69AR cells, CellTiter-Glo, duplicate, MRP-1 activator project, pilot screen (AID 807;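 active means viability increase at or above a cutoff of the median across tested compounds plus 3 SD, cut at about 8.5% in these data, passing the limit was not always enough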;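 further: compound pretreatment 18-22 h then 72 h combined with doxorubicin; 0% = doxorubicin alone and 100% = vehicle without doxorubicin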); settings: H69AR viability with doxorubicin, CellTiter-Glo luminescence; at 10 µM; stronger effect = higher value
[4] = viability of HCT116 without oncogenic beta-catenin – human colon tumor cells, pilot screen (AID 823;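 active means cell viability at or below a set limit in both duplicate runs, the limit being the all-compound median minus 4 SD, cut at about 23% in these data, passing the limit was not always enough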;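 further: 0% = wells killed by 20 µM Hyamine and 100% = untreated DMSO cell wells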); settings: HCT116 beta-catenin knockout viability, CellTiter-Glo, 60 h; at 10 µM; stronger effect = lower value
[5] = viability of PTEN-null HCT116 cells – cell-based, HCT116 clonal line, CellTiter-Glo, pilot screen (AID 824;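 active means viability at or below 27.92% in each of two runs, the all-compound median minus 4 SD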;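 further: 0% = 20 µM Hyamine control and 100% = vehicle cell control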); settings: HCT116 PTEN-deleted viability, 60 h, at 10 µM, stronger effect = lower value
[6] = RAM pathway blockade in budding yeast – dse1pr::URA3 reporter, 5-FOA selection, pilot screen (AID 869;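 active means inhibition over a set limit, the all-compound mean plus 3 SD, in both replicate runs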;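 further: 0% = DMSO wells with no growth and 100% = 10 µM 1-NA-PP1 with full growth; RAM network block rescues cells from 5-FOA so hits raise OD615 growth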); settings: S. cerevisiae dse1pr::URA3 5-FOA growth, OD615, 2 d; at 10 µM; stronger effect = higher value; strain carries analog-sensitive mutant Cbk1 kinase
[7] = RAM signaling pathway blockade in yeast – S. cerevisiae, Pdr1DBD-CYC8 efflux-inhibited sensitized strain, primary screen (AID 1298);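 further: 0% = DMSO untreated cells without growth and 100% = 10 µM 1-NA-PP1 full growth; higher means more yeast growth rescued from 5-FOA killing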; settings: S. cerevisiae cbk1-as DSE1-URA3 strain, 5-FOA growth OD615, 2 d; at 50 µM; stronger effect = higher value

CCCc1cc(C(=O)Nc2cccc(Cl)c2)no1
inactive: growth inhibition [1] -7.36% | growth inhibition [2] -1.01% | viability increase [3] 0.77% | viability [4] 102% | viability [5] 97.7% | inhibition [6] 1.44% | RAM network inhibition [7] -1.31%

CC1CCc2nn(CC(=O)N3CCCCCC3)cc2C1 (configuration not stated)
inactive: growth inhibition [1] -3.02% | growth inhibition [2] 1.8% | viability increase [3] -0.62% | viability [4] 100% | viability [5] 91.4% | inhibition [6] 1.23% | RAM network inhibition [7] 1.06%

CCCNC(=O)C(Cc1ccccc1)NS(=O)(=O)c1ccc2c(c1)CCC(=O)N2 (configuration not stated)
inactive: growth inhibition [1] -5.35% | growth inhibition [2] -3.94% | viability increase [3] 0.26% | viability [4] 101% | viability [5] 102% | inhibition [6] 0.755% | RAM network inhibition [7] 1.71%

Cc1ccc(N2CN=c3s/c(=C\c4ccccn4)c(=O)n3C2)cc1
inactive: growth inhibition [1] -7.53% | growth inhibition [2] 1.19% | viability increase [3] -2.37% | viability [4] 86.8% | viability [5] 98.7% | inhibition [6] -0.31% | RAM network inhibition [7] 3.39%

CCOc1ccc(C(=O)CCNC(Cc2cnc[nH]2)C(=O)O)cc1 (configuration not stated)
inactive: growth inhibition [1] 5.56% | growth inhibition [2] 8.23% | viability increase [3] -2.31% | viability [4] 95.1% | viability [5] 92.7% | inhibition [6] 2.15% | RAM network inhibition [7] 4.96%

C=CCN(C(=O)CN1CCOCC1)c1nc(C)c(-c2ccccc2)s1
inactive: growth inhibition [1] -16.4% | growth inhibition [2] -12.9% | viability increase [3] -3.35% | viability [4] 91.9% | viability [5] 87.4% | inhibition [6] -0.245% | RAM network inhibition [7] 0.88%

O=C(Cn1ncc2c1-c1ccccc1OC2)Nc1ccc(S(=O)(=O)N2CCCCC2)cc1
inactive: growth inhibition [1] 0.515% | growth inhibition [2] -5.21% | viability increase [3] -2.69% | viability [4] 90.7% | viability [5] 84.8% | inhibition [6] 0.655% | RAM network inhibition [7] 4.53%

COc1ccc(C2CC(=O)N3CN(c4ccccc4F)CSC3=C2C#N)cc1OC (configuration not stated)
inactive: growth inhibition [1] 7.21% | growth inhibition [2] 19.4% | viability increase [3] -1.47% | viability [4] 107% | viability [5] 95.5% | inhibition [6] 1.22% | RAM network inhibition [7] 1.24%

Cc1ccc(CSc2nnc(Cn3c(=O)sc4ccccc43)n2C)cc1
inactive: growth inhibition [1] -10.6% | growth inhibition [2] 5.88% | viability increase [3] 2.44% | viability [4] 95.8% | viability [5] 88.2% | inhibition [6] 2.75% | RAM network inhibition [7] 6.03%

CCC1CCCCN1C(=O)CSc1nc(N)c(NC(=O)c2ccco2)c(=O)[nH]1 (configuration not stated)
inactive: growth inhibition [1] 12.5% | growth inhibition [2] 10.7% | viability increase [3] -2.48% | viability [4] 106% | viability [5] 99% | inhibition [6] 2.09% | RAM network inhibition [7] 2.2%

CC(=O)NCCc1cc2ccc(C)c(C)c2[nH]c1=O
inactive: growth inhibition [1] -14.9% | growth inhibition [2] -18.7% | viability increase [3] -1.53% | viability [4] 103% | viability [5] 97% | inhibition [6] 1.05% | RAM network inhibition [7] 0.37%

CCCSC1=N/C(=C\c2ccsc2)C(=O)S1
inactive: growth inhibition [1] -10.5% | growth inhibition [2] -3.12% | viability increase [3] -0.76% | viability [4] 95.1% | viability [5] 99.2% | inhibition [6] 0.72% | RAM network inhibition [7] 9.91%

Cc1sc2nc(SCC(=O)N3CCCC3)[nH]c(=O)c2c1C
inactive: growth inhibition [1] -0.89% | growth inhibition [2] -6.9% | viability increase [3] -1.34% | viability [4] 104% | viability [5] 98% | inhibition [6] 0.26% | RAM network inhibition [7] 1.77%

COc1ccc2cc(CCNC(=O)c3c(-c4ccccc4Cl)noc3C)c(=O)[nH]c2c1
inactive: growth inhibition [1] -14.1% | growth inhibition [2] -21.1% | viability increase [3] -3.23% | viability [4] 103% | viability [5] 92.7% | inhibition [6] 1.02% | RAM network inhibition [7] 4.72%

Cc1cc(Nc2cccc(C)c2C)n2ncnc2n1
inactive: growth inhibition [1] -5.19% | growth inhibition [2] -1.32% | viability increase [3] -0.81% | viability [4] 95.1% | viability [5] 94.3% | inhibition [6] -0.155% | RAM network inhibition [7] -1.31%

COC1=CC(=O)OC12CCCCC2
inactive: growth inhibition [1] 3.99% | growth inhibition [2] -2.73% | viability increase [3] -0.88% | viability [4] 94.7% | viability [5] 95.8% | inhibition [6] 1.27% | RAM network inhibition [7] 2.11%

CCS(=O)(=O)n1nc(-c2ccccc2)cc1N
inactive: growth inhibition [1] -3.12% | growth inhibition [2] -16.4% | viability increase [3] -1.52% | viability [4] 98.7% | viability [5] 96.7% | inhibition [6] 0.555% | RAM network inhibition [7] 1.53%

CCCC(=O)Nc1nc2ccc(OC)cc2s1
inactive: growth inhibition [1] -15.5% | growth inhibition [2] -17.6% | viability increase [3] 1.29% | viability [4] 93.8% | viability [5] 80.7% | inhibition [6] 0.5% | RAM network inhibition [7] 2.32%

COc1cccc(-c2nc(CS(=O)CC(=O)NCc3ccccc3)c(C)o2)c1 (configuration not stated)
inactive: growth inhibition [1] -9.55% | growth inhibition [2] -15.4% | viability increase [3] 1.16% | viability [4] 99.5% | viability [5] 96.2% | inhibition [6] 1.11% | RAM network inhibition [7] 4.44%

O=C(O)c1ccccc1C(=O)NCc1ccccc1
inactive: growth inhibition [1] -7.18% | growth inhibition [2] -15.6% | viability increase [3] 1.13% | viability [4] 99.3% | viability [5] 100% | inhibition [6] 0.27% | RAM network inhibition [7] 1.13%

COc1ccc(C2N3CC4(C)CN2CC(C)(C3)C4=O)cc1OC (configuration not stated)
inactive: growth inhibition [1] -1.15% | growth inhibition [2] 2.95% | viability increase [3] -0.5% | viability [4] 102% | viability [5] 103% | inhibition [6] 1.67% | RAM network inhibition [7] 0.11%

COc1ccc(O)c(C(=O)c2cnn(C(=O)c3cc(C)oc3C)c2)c1
inactive: growth inhibition [1] -9.76% | growth inhibition [2] -11.3% | viability increase [3] -1.89% | viability [4] 97.2% | viability [5] 88.7% | inhibition [6] 2.02% | RAM network inhibition [7] 1.5%

CCOC(=O)Nc1ccccc1C(=O)N1CCOCC1
inactive: growth inhibition [1] -8.68% | growth inhibition [2] -2.7% | viability increase [3] -0.42% | viability [4] 97.5% | viability [5] 98% | inhibition [6] 1.89% | RAM network inhibition [7] 2.52%

COc1cccc(C(=O)NCCn2ccc3ccccc32)c1
inactive: growth inhibition [1] -0.9% | growth inhibition [2] -3.15% | viability increase [3] -1.6% | viability [4] 95.3% | viability [5] 90.6% | inhibition [6] 0.825% | RAM network inhibition [7] 2.48%

CC1(C)Cc2c(c(N3CCOCC3)nc3sc(C(=O)N4CCCCC4)c(N)c23)CO1
inactive: growth inhibition [1] 2.35% | growth inhibition [2] 29.3% | viability increase [3] -4.48% | viability [4] 100% | viability [5] 96.6% | inhibition [6] 2.62% | RAM network inhibition [7] 3.43%

Cc1c(C#N)c2ncn(Cc3ccccc3)c(=O)c2n1-c1ccccc1
inactive: growth inhibition [1] -19.7% | growth inhibition [2] -0.37% | viability increase [3] -3.74% | viability [4] 81.1% | viability [5] 83.8% | inhibition [6] 0.47% | RAM network inhibition [7] 4.19%

N#CC1=C2C=CC=CN2CC1=O
inactive: growth inhibition [1] -23.9% | growth inhibition [2] -15.7% | viability increase [3] -2.42% | viability [4] 91.2% | viability [5] 93.1% | inhibition [6] 1.7% | RAM network inhibition [7] 2.23%

Cn1c(C(=O)NCc2ccccn2)cc2c(=O)n(C)c3ccccc3c21
inactive: growth inhibition [1] -1.81% | growth inhibition [2] 0.035% | viability increase [3] -4.13% | viability [4] 103% | viability [5] 89.5% | inhibition [6] 0.965% | RAM network inhibition [7] -0.15%

COc1ccccc1CNC(=O)c1ccc(CNc2c(N3CCCC3)c(=O)c2=O)cc1
inactive: growth inhibition [1] 3.65% | growth inhibition [2] -2.78% | viability increase [3] -2.46% | viability [4] 98.8% | viability [5] 94.8% | inhibition [6] 0.46% | RAM network inhibition [7] 2.8%

O=C(c1cc(-c2ccccc2)nc2ccccc12)N1CCOCC1
inactive: growth inhibition [1] -4.54% | growth inhibition [2] -9.07% | viability increase [3] -3.82% | viability [4] 102% | viability [5] 90.8% | inhibition [6] -0.135% | RAM network inhibition [7] 1.87%

COc1ccc2c(c1)OC13CCN(C)CC1C2C(C(=O)c1ccc(F)cc1)C(=O)N3 (configuration not stated)
inactive: growth inhibition [1] -25.9% | growth inhibition [2] -21.6% | viability increase [3] -4.02% | viability [4] 78.9% | viability [5] 81.4% | inhibition [6] 0.27% | RAM network inhibition [7] 0.97%

O=C(CN1CCOc2ccccc21)NCc1ccc(Cl)cc1
inactive: growth inhibition [1] -36.4% | growth inhibition [2] -1.02% | viability increase [3] -6.71% | viability [4] 90.8% | viability [5] 81.6% | inhibition [6] 0.665% | RAM network inhibition [7] -0.68%

COc1ccc(-c2c(C)oc3cc(O)cc(O)c3c2=O)cc1OC
inactive: growth inhibition [1] -12.4% | growth inhibition [2] -5.23% | viability increase [3] -1.14% | viability [4] 109% | viability [5] 93.8% | inhibition [6] 1.01% | RAM network inhibition [7] 4.79%

COc1ccc2ccccc2c1C1CC(=O)N2CN(Cc3ccco3)CSC2=C1C#N (configuration not stated)
inactive: growth inhibition [1] 1.42% | growth inhibition [2] 16.4% | viability increase [3] -5.39% | viability [4] 82.5% | viability [5] 80.9% | inhibition [6] 3.5% | RAM network inhibition [7] 3.82%

Cc1cc2ccccc2n1CCNC(=O)C(C)(C)C
inactive: growth inhibition [1] 3.07% | growth inhibition [2] 7.19% | viability increase [3] -0.5% | viability [4] 96.6% | viability [5] 103% | inhibition [6] 1.72% | RAM network inhibition [7] -1.8%

COCCn1c(C)cc(C(=O)CSc2nnc3ccccn23)c1C
inactive: growth inhibition [1] 8.47% | growth inhibition [2] 3.52% | viability increase [3] -1.95% | viability [4] 98.8% | viability [5] 91.7% | inhibition [6] 0.76% | RAM network inhibition [7] 2.51%

From PubChem BioAssay
